Data as given in ChEMBL document CHEMBL1125138, “1,3-Dialkyl-3-acyltriazenes, a novel class of antineoplastic alkylating agents” (J Med Chem, 1990).

Experiments:
A498 = assay: Evaluated for the inhibitory concentration required to cause growth inhibition of A498Rem- renal cell line using the MTT Cytotoxicity Assay; assay type: functional, cell-based; conditions: Homo sapiens
How it was run: (§1)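 MTT microculture tetrazolium growth assay on human cell lines and normal fibroblasts. Cells seeded at 1000 cells/well, with compound added 24 h after plating. Cultures then incubated a further 6 days at 37 °C before MTT read-out of growth versus untreated cells.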

A-427 = assay: Evaluated for the inhibitory concentration required to cause growth inhibition of A427Mer- cell line of lung using the MTT Cytotoxicity Assay; assay type: functional, cell-based; conditions: Homo sapiens; how it was run: as §1
A704 = assay: Evaluated for the inhibitory concentration required to cause growth inhibition of A704Rem- renal cell line using the MTT Cytotoxicity Assay; assay type: functional, cell-based; conditions: Homo sapiens; how it was run: as §1
A673 = assay: Evaluated for the inhibitory concentration required to cause growth inhibition of A673Mer+ sarcoma cell line using the MTT Cytotoxicity Assay; assay type: functional, cell-based; conditions: Homo sapiens; how it was run: as §1
A 172 = assay: Evaluated for the inhibitory concentration required to cause growth inhibition of A172Mer- cell line of central nervous system (CNS) using the MTT Cytotoxicity Assay; assay type: functional, cell-based; conditions: Homo sapiens; how it was run: as §1
CCD 19Lu = assay: Evaluated for the inhibitory concentration required to cause growth inhibition of CCD-19Lu fibroblasts cell line using the MTT Cytotoxicity Assay; assay type: functional, cell-based; conditions: Homo sapiens; how it was run: as §1
DOD-1 = assay: Evaluated for the inhibitory concentration required to cause growth inhibition of DOD-1 breast cell line using the MTT Cytotoxicity Assay; assay type: functional, cell-based; conditions: Homo sapiens; how it was run: as §1
NCI-H460 = assay: Evaluated for the inhibitory concentration required to cause growth inhibition of H460 cell line of lung using the Microculture Tetrazolium (MTT) Cytotoxicity Assay; assay type: functional, cell-based; conditions: Homo sapiens; how it was run: as §1
NCI-H358 = assay: Evaluated for the inhibitory concentration required to cause growth inhibition of H358M cell line of lung using the Microculture Tetrazolium (MTT) Cytotoxicity Assay; assay type: functional, cell-based; conditions: Homo sapiens; how it was run: as §1
NCI-H125 = assay: Evaluated for the inhibitory concentration required to cause growth inhibition of H125 cell line of lung using the Microculture Tetrazolium (MTT) Cytotoxicity Assay; assay type: functional, cell-based; conditions: Homo sapiens; how it was run: as §1
NCI-H322M = assay: Evaluated for the inhibitory concentration required to cause growth inhibition of H322M cell line of lung using the Microculture Tetrazolium (MTT) Cytotoxicity Assay; assay type: functional, cell-based; conditions: Homo sapiens; how it was run: as §1
NCI-H23 = assay: Evaluated for the inhibitory concentration required to cause growth inhibition of H23 cell line of lung using the Microculture Tetrazolium (MTT) Cytotoxicity Assay; assay type: functional, cell-based; conditions: Homo sapiens; how it was run: as §1
LOX IMVI = assay: Evaluated for the inhibitory concentration required to cause growth inhibition of LOX melanoma cell line using the MTT Cytotoxicity Assay; assay type: functional, cell-based; conditions: Homo sapiens; how it was run: as §1
L1210 [1] = assay: Evaluated for the antineoplastic activity against L1210 leukemia tumor […] after administering intra peritoneally at a dose of 30 mg/kg; assay type: functional, Mus musculus
How it was run: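 Mice bearing L1210 leukemia dosed intraperitoneally once daily for 5 successive days (five injections). Activity reported as % T/C at each dose. Performed under the NCI Developmental Therapeutics Program.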

MCF7 = assay: Evaluated for the inhibitory concentration required to cause growth inhibition of MCF-7 breast cell line using the MTT Cytotoxicity Assay; assay type: functional, cell-based; conditions: Homo sapiens; how it was run: as §1
[2] = tested on: MAR BEL fibroblasts cell line; assay: Evaluated for the inhibitory concentration required to cause growth inhibition of MAR BEL fibroblasts cell line using the MTT Cytotoxicity Assay; assay type: functional, cell-based; conditions: Homo sapiens; how it was run: as §1
[3] = Evaluated for the antineoplastic activity against M5 sarcoma tumor xenograft in nude mice after administering Intra peritoneally at 4-day interval at a dose of 15 mg/kg; assay type: functional, Mus musculus
How it was run: (§2)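 M5 sarcoma-bearing mice given four intraperitoneal injections at 4-day intervals. Activity reported as % T/C per dose. Performed under the NCI Developmental Therapeutics Program.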

[4] = Evaluated for the antineoplastic activity against M5 sarcoma tumor xenograft in nude mice after administering Intra peritoneally at 4-day interval at a dose of 60 mg/kg; assay type: functional, Mus musculus; how it was run: as §2
[5] = Evaluated for the antineoplastic activity against M5 sarcoma tumor xenograft in nude mice after administering Intra peritoneally at 4-day interval at a dose of 7.5 mg/kg; assay type: functional, Mus musculus; how it was run: as §2
[6] = Evaluated for the antineoplastic activity against M5 sarcoma tumor xenograft in nude mice after administering Intra peritoneally at 4-day interval at a dose of 30 mg/kg; assay type: functional, Mus musculus; how it was run: as §2
L1210 [7] = assay: Evaluated for the antineoplastic activity against L1210 leukemia tumor […] after administering intra peritoneally at a dose of 15 mg/kg; assay type: functional, Mus musculus
NCI/ADR-RES = assay: Evaluated for the inhibitory concentration required to cause growth inhibition of MCF-7ADR breast cell line using the MTT Cytotoxicity Assay; assay type: functional, cell-based; conditions: Homo sapiens; how it was run: as §1
Malme-3M = assay: Evaluated for the inhibitory concentration required to cause growth inhibition of MALME-3M melanoma cell line using the MTT Cytotoxicity Assay; assay type: functional, cell-based; conditions: Homo sapiens; how it was run: as §1
OVCAR-4 = assay: Evaluated for the inhibitory concentration required to cause growth inhibition of OVCAR-4 ovarian cell line using the MTT Cytotoxicity Assay; assay type: functional, cell-based; conditions: Homo sapiens; how it was run: as §1
OVCAR-3 = assay: Evaluated for the inhibitory concentration required to cause growth inhibition of OVCAR-3 ovarian cell line using the MTT Cytotoxicity Assay; assay type: functional, cell-based; conditions: Homo sapiens; how it was run: as §1
HOS-TE85 = assay: Evaluated for the inhibitory concentration required to cause growth inhibition of TE85Mer+ sarcoma cell line using the MTT Cytotoxicity Assay; assay type: functional, cell-based; conditions: Homo sapiens; how it was run: as §1
TE-671 = assay: Evaluated for the inhibitory concentration required to cause growth inhibition of TE-671 cell line of central nervous system (CNS)using the MTT Cytotoxicity Assay; assay type: functional, cell-based; conditions: Homo sapiens; how it was run: as §1
WiDr = assay: Evaluated for the inhibitory concentration required to cause growth inhibition of WiDR colon cell line using the MTT Cytotoxicity Assay; assay type: functional, cell-based; conditions: Homo sapiens
How it was run: (§3)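 MTT cell-growth assay in human cell lines: cells harvested and seeded at 1000 cells/well in 96-well plates. Compound added after 24 h, then cultures incubated a further 6 days at 37 °C. Growth measured with and without agent.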

U-251 = assay: Evaluated for the inhibitory concentration required to cause growth inhibition of U251 cell line of central nervous system (CNS) using the MTT Cytotoxicity Assay; assay type: functional, cell-based; conditions: Homo sapiens; how it was run: as §3
[8] = Evaluated for the antineoplastic activity against amelanotic melanoma tumor xenograft in nude mice after injecting intraperitoneally at a dose of 120 mg/kg; assay type: functional, Mus musculus; conditions: route intraperitoneal
[9] = Evaluated for the antineoplastic activity against amelanotic melanoma tumor xenograft in nude mice after injecting intraperitoneally at a dose of 30 mg/kg; assay type: functional, Mus musculus; conditions: route intraperitoneal
[10] = Evaluated for the antineoplastic activity against amelanotic melanoma tumor xenograft in nude mice after injecting intraperitoneally at a dose of 60 mg/kg; assay type: functional, Mus musculus; conditions: route intraperitoneal
RPMI-7951 = assay: Evaluated for the inhibitory concentration required to cause growth inhibition of RPMI7951 melanoma cell line using the MTT Cytotoxicity Assay; assay type: functional, cell-based; conditions: Homo sapiens; how it was run: as §1
SK-MEL-5 = assay: Evaluated for the inhibitory concentration required to cause growth inhibition of SK-MEL-5 melanoma cell line using the MTT Cytotoxicity Assay; assay type: functional, cell-based; conditions: Homo sapiens; how it was run: as §1
A549 = assay: Evaluated for the inhibitory concentration required to cause growth inhibition of A549Rem- cell line of lung using the MTT Cytotoxicity Assay; assay type: functional, cell-based; conditions: Homo sapiens; how it was run: as §1
NCI-H522 (Homo sapiens) = assay: Evaluated for the inhibitory concentration required to cause growth inhibition of H522 cell line of lung using the Microculture Tetrazolium (MTT) Cytotoxicity Assay
P388 = assay: Evaluated in vivo for antineoplastic activity against P388 murine leukemia tumor […] after administering intra peritoneal injection on each of 5 consecutive days at a dose of 30.0 mg/kg; assay type: functional, Mus musculus
How it was run: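 P388 leukemia-bearing mice, run through the NCI Developmental Therapeutics Program. Compound given ip once daily on 5 consecutive days. Activity read out as % T/C.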

**Q.** What does the source list for CCOC(=O)N(C)/N=N\C?
**A.** IC50 (A498): 35 µM; IC50 (A-427): 7 µM; IC50 (A704): 55 µM; IC50 (A673): 75 µM; IC50 (A 172): 20 µM; IC50 (CCD 19Lu): 62 µM; IC50 (DOD-1): 44 µM; IC50 (NCI-H460): 65 µM; IC50 (NCI-H358): 80 µM; IC50 (NCI-H125): 44 µM; IC50 (NCI-H322M): 42 µM; IC50 (NCI-H23): 20 µM; IC50 (LOX IMVI): 22 µM; T/C (L1210 [1]): 142%; IC50 (MCF7): 27 µM; IC50 [2]: 75 µM; T/C [3]: 140%; T/C [4]: 168%; T/C [5]: 131%; T/C [6]: 158%; T/C (L1210 [7]): 133%; IC50 (NCI/ADR-RES): 34 µM; IC50 (Malme-3M): 22 µM; IC50 (OVCAR-4): 40 µM; IC50 (OVCAR-3): 60 µM; IC50 (HOS-TE85): 37 µM; IC50 (TE-671): 48 µM; IC50 (WiDr): 45 µM; IC50 (U-251): 28 µM; T/C [8]: 191%; T/C [9]: 132%; T/C [10]: 147%; IC50 (RPMI-7951): 35 µM; IC50 (SK-MEL-5): 20 µM; IC50 (A549): 45 µM; IC50 (NCI-H522 (Homo sapiens)): 18 µM

**Q.** With CCOC(=O)N(C)/N=N\CCCl as the molecule, how does the IC50 (A498) read?
**A.** Its IC50 is 16 µM.

**Q.** And the IC50 (A-427)?
**A.** Its IC50 is 11 µM.

**Q.** And the IC50 (A704)?
**A.** The IC50 was 18 µM.

**Q.** And the IC50 (A673)?
**A.** Its IC50 is 20 µM.

**Q.** What about the IC50 (A 172) of the same molecule?
**A.** Its IC50 is 18 µM.

**Q.** And the IC50 (CCD 19Lu)?
**A.** The IC50 was 45 µM.

**Q.** What about the IC50 (DOD-1) of the same molecule?
**A.** Its IC50 is 20 µM.

**Q.** What about the IC50 (NCI-H460) of the same molecule?
**A.** The IC50 was 50 µM.

**Q.** What about the IC50 (NCI-H358) of the same molecule?
**A.** The IC50 was 50 µM.

**Q.** And the IC50 (NCI-H125)?
**A.** The IC50 was 30 µM.

**Q.** And the IC50 (NCI-H322M)?
**A.** The IC50 was 14 µM.

**Q.** What about the IC50 (NCI-H23) of the same molecule?
**A.** Its IC50 is 16 µM.

**Q.** And the IC50 (LOX IMVI)?
**A.** The IC50 was 2.4 µM.

**Q.** What about the IC50 (MCF7) of the same molecule?
**A.** Its IC50 is 16 µM.

**Q.** What about the IC50 [2] of the same molecule?
**A.** The IC50 was 46 µM.

**Q.** And the IC50 (NCI/ADR-RES)?
**A.** The IC50 was 17 µM.

**Q.** What about the IC50 (Malme-3M) of the same molecule?
**A.** The IC50 was 15 µM.

**Q.** And the IC50 (OVCAR-4)?
**A.** Its IC50 is 26 µM.

**Q.** What about the IC50 (OVCAR-3) of the same molecule?
**A.** Its IC50 is 26 µM.

**Q.** What about the T/C (P388) of the same molecule?
**A.** Its T/C is 175%.

**Q.** And the IC50 (HOS-TE85)?
**A.** The IC50 was 26 µM.

**Q.** What about the IC50 (TE-671) of the same molecule?
**A.** Its IC50 is 34 µM.

**Q.** And the IC50 (WiDr)?
**A.** Its IC50 is 13 µM.

**Q.** And the IC50 (U-251)?
**A.** The IC50 was 8 µM.

**Q.** And the IC50 (RPMI-7951)?
**A.** Its IC50 is 13 µM.

**Q.** What about the IC50 (SK-MEL-5) of the same molecule?
**A.** Its IC50 is 10 µM.

**Q.** And the IC50 (A549)?
**A.** Its IC50 is 14 µM.

**Q.** What about the IC50 (NCI-H522 (Homo sapiens)) of the same molecule?
**A.** Its IC50 is 10 µM.
